How the values were obtained:
sigma-1 receptor = sigma-1 receptor (Cavia porcellus, UniProt Q60492); assay: radioligand competition with [3H]; format: binding; conditions: read-out: Ki for sigma-1 receptors
sigma-2 receptor = target: T1, sigma-2 receptor (Rattus norvegicus, UniProt Q5U3Y7); assay: radioligand competition with [3H]RHM-1 in rat liver membranes; format: binding; conditions: read-out: Ki for sigma-2 receptors
T1 sequence (Q5U3Y7 1-176): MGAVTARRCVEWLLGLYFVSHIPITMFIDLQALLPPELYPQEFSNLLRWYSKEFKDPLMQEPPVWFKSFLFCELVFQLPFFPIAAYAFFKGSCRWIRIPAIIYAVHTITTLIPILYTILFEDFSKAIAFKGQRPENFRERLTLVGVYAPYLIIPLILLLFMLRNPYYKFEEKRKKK
Method in brief: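 Rat liver membrane homogenate (~300 μg protein) in 50 mM Tris-HCl, pH 8.0, incubated 60 min at 25°C with 1 nM [³H]RHM-1 (80 Ci/mmol) and test compound at 0.1 nM–10 μM. Stopped with cold 10 mM Tris-HCl/150 mM NaCl, pH 7.4, filtered onto glass-fiber filters presoaked 1 h in 50 mM Tris-HCl, washed three times ice-cold, scintillation counted. Nonspecific binding: 10 μM haloperidol.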

Chain of sigma-1 receptor (Q60492 whole entry): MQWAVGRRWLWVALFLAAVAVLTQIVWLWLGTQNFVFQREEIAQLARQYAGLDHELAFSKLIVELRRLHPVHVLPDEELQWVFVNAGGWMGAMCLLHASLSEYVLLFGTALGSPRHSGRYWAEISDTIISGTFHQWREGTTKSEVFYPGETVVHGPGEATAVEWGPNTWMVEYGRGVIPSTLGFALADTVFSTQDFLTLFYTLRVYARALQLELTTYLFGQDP

O[C@@H](CN1[C@@H]2CC[C@H]1CC(c1ccccc1)C2)c1cccc(Br)c1 (some centres unmarked) [RHM-138]
Ki (sigma-1 receptor): 0.544 µM
Ki (sigma-2 receptor): 0.0123 µM

Reference: PMC3923374 (Analytical biochemistry, 2013)
